In ChEMBL document CHEMBL2390929, “New nitric oxide donating 1,2,4-triazole/oxime hybrids: synthesis, investigation of anti-inflammatory, ulceroginic liability and antiproliferative activities” (Bioorg Med Chem, 2013):

Key:
A498 = test: Cytotoxicity against human A498 cells assessed as cell growth at 10^-5 M after 48 hrs by SRB assay; format: functional; conditions: A498, 48 h, read-out: Activity
Procedure, shortened: (§1)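 NCI 60-cell-line primary one-dose screen across nine tumour subpanels. Compound added at a single concentration of 10^-5 M and cultures incubated 48 h. Endpoint was sulforhodamine B protein staining read spectrophotometrically, with growth expressed as percent of untreated control cells.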

MDA-MB-435 = test: Cytotoxicity against human MDA-MB-435 cells assessed as cell growth at 10^-5 M after 48 hrs by SRB assay; format: functional; conditions: MDA-MB-435, 48 h, read-out: Activity; procedure, shortened: as §1
K562 = test: Cytotoxicity against human K562 cells assessed as cell growth at 10^-5 M after 48 hrs by SRB assay; format: functional; conditions: K562, 48 h, read-out: Activity; procedure, shortened: as §1
HT-29 = test: Cytotoxicity against human HT-29 cells assessed as cell growth at 10^-5 M after 48 hrs by SRB assay; format: functional; conditions: HT-29, 48 h, read-out: Activity; procedure, shortened: as §1
[1] = Induction of nitric oxide release in phosphate buffer at pH 7.4 at 0.1 mM after 5 hrs by Griess method in presence of 0.5 mM of N-acetylcysteine; format: physicochemical; conditions: pH 7.4, 5 h, 100 µM
Procedure, shortened: (§2)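 Compound in DMF diluted to final 10^-4 M in 1:1 50 mM phosphate buffer pH 7.4/MeOH with 5×10^-4 M N-acetylcysteine, 37 °C. Aliquot mixed with Griess reagent, 10 min at room temperature, A546 read. Nitrite quantified against sodium nitrite standards (10–80 nmol/mL); NO expressed as mol/mol. n = 4 reaction mixtures per compound.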

NCI/ADR-RES = test: Cytotoxicity against human NCI/ADR-RES cells assessed as cell growth at 10^-5 M after 48 hrs by SRB assay; format: functional; conditions: read-out: Activity; procedure, shortened: as §1
SK-OV-3 = test: Cytotoxicity against human SKOV3 cells assessed as cell growth at 10^-5 M after 48 hrs by SRB assay; format: functional; conditions: SK-OV-3, 48 h, read-out: Activity
Procedure, shortened: (§3)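 NCI-60 one-dose screen across nine tumour subpanels. Each agent added once at 10^-5 M, cultures incubated 48 h. Endpoint is sulforhodamine B protein staining read spectrophotometrically. Output is percent growth of treated cells relative to untreated controls.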

NCI-H226 = test: Cytotoxicity against human NCI-H226 cells assessed as cell growth at 10^-5 M after 48 hrs by SRB assay; format: functional; conditions: NCI-H226, 48 h, read-out: Activity; procedure, shortened: as §1
[2] = Induction of nitric oxide release in phosphate buffer at pH 7.4 at 0.1 mM after 1 hr by Griess method in presence of 0.5 mM of N-acetylcysteine; format: physicochemical; conditions: pH 7.4, 1 h, 100 µM; procedure, shortened: as §2
786-0 = test: Cytotoxicity against human 786-0 cells assessed as cell growth at 10^-5 M after 48 hrs by SRB assay; format: functional; conditions: 786-0, 48 h, read-out: Activity; procedure, shortened: as §1
TK-10 = test: Cytotoxicity against human TK10 cells assessed as cell growth at 10^-5 M after 48 hrs by SRB assay; format: functional; conditions: TK-10, 48 h, read-out: Activity; procedure, shortened: as §3
NCI-H460 = test: Cytotoxicity against human NCI-H460 cells assessed as cell growth at 10^-5 M after 48 hrs by SRB assay; format: functional; conditions: NCI-H460, 48 h, read-out: Activity; procedure, shortened: as §1
NCI-H322M = test: Cytotoxicity against human NCI-H322M cells assessed as cell growth at 10^-5 M after 48 hrs by SRB assay; format: functional; conditions: read-out: Activity; procedure, shortened: as §1
Rattus norvegicus = test: Gastrointestinal toxicity in albino rat assessed as histopathological analysis at 0.28 mmol/kg, po using haematoxylin and eosin staining by light microscopic analysis; format: organism-based; conditions: in vivo
Procedure, shortened: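 Adult male albino rats (120–140 g, Minia University), groups of four, fasted 24 h with water allowed. Oral dose 0.28 mmol/kg suspended in 0.5% aqueous CMC; vehicle-only controls. Gastric sections dewaxed, stained with haematoxylin 5–7 min, differentiated in 1% HCl/70% alcohol, counterstained with 1% eosin 10 min. Cleared in xylene, mounted, examined by light microscopy at ×400.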

Structure (SMILES) | growth at 10 µM (A498) [%] | growth at 10 µM (MDA-MB-435) [%] | growth at 10 µM (K562) [%] | growth at 10 µM (HT-29) [%] | Activity [1] [mol/mol] | growth at 10 µM (NCI/ADR-RES) [%] | growth at 10 µM (SK-OV-3) [%] | growth at 10 µM (NCI-H226) [%] | Activity [2] [mol/mol] | growth at 10 µM (786-0) [%] | growth at 10 µM (TK-10) [%] | growth at 10 µM (NCI-H460) [%] | growth at 10 µM (NCI-H322M) [%] | Activity (Rattus norvegicus)
CCn1c(SC/C(=N/O)c2ccccc2)nnc1-c1ccc(OC)c(OC)c1 | 92.3 | 116 | 93.4 | 100 | 0.25 | 103 | 96.4 | 97.6 | 0.06 | 115 | 106 | 105 | 99.4 | Non-toxic
O/N=C(/CSc1nnc(-c2ccccc2)n1-c1ccccc1)c1ccccc1 | 49.5 | 97.5 | 74.6 | 91.6 | 0.15 | 100 | 103 | 95.6 | 0.06 | 109 | – | 97.3 | – | –
COc1ccc(-c2nnc(SC/C(=N/O)c3ccccc3)n2-c2ccccc2)cc1 | 73.8 | 102 | 82.1 | 95.1 | 0.15 | 97.9 | 111 | 103 | 0.08 | 93.3 | 113 | 106 | 102 | –
COc1ccc(-c2nnc(SC/C(=N/O)c3ccccc3)n2-c2ccccc2)cc1OC | 94.2 | 109 | 88.7 | 97.5 | 0.23 | 93.2 | 103 | 94.9 | 0.15 | 102 | 123 | 114 | 103 | –
COc1cc(-c2nnc(SC/C(=N/O)c3ccccc3)n2-c2ccccc2)cc(OC)c1OC | 98.4 | 104 | 85.2 | 99.5 | 0.16 | 98.8 | 110 | 94.1 | 0.07 | 94.7 | 116 | 110 | 104 | –
C=CCn1c(SC/C(=N\O)c2ccccc2)nnc1-c1ccc(OC)c(OC)c1 | 97.4 | 105 | 90.8 | 93.5 | 0.24 | 93 | 110 | 103 | 0.09 | 119 | 112 | 105 | 96.6 | –
CCn1c(SC/C(=N/O)c2ccccc2)nnc1-c1ccccc1 | 69.3 | 105 | 86 | 104 | 0.14 | 103 | 89.7 | 108 | 0.06 | 105 | – | 102 | – | –
